According to ChEMBL document CHEMBL5058577, “EUbOPEN Chemogenomics Library 2 (Multiplex)” (2022):

System: HEK-293T
Assay: Multiplex assay against HEK293T
Assay type: toxicity, cell-based
Settings: human
Summary of the method: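 At seeding, live cells were stained with Hoechst33342, BioTracker Green Microtubule Cytoskeleton Dye, MitoTracker Red and Annexin V Alexa Fluor 680. After compound addition they were imaged on a CQ1 microscope at 37°C and 5% CO2, and CellPathfinder machine-learning gating sorted them into Hoechst high-intensity objects or normal cells, with normal cells further split into healthy, pyknosed or fragmented nuclei and pyknosed cells into mitotic or apoptotic. Tubulin, mitochondrial-mass and membrane-permeability phenotypes are given as per cents of cells with healthy nuclei.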

[1] = 12 h, 1 µM, compound concentration 1 uM, replicate 1
[2] = 12 h, 1 µM, compound concentration 1 uM, replicate 2
[3] = 12 h, 10 µM, compound concentration 10 uM, replicate 1
[4] = 12 h, 10 µM, compound concentration 10 uM, replicate 2
[5] = 24 h, 1 µM, compound concentration 1 uM, replicate 1
[6] = 24 h, 1 µM, compound concentration 1 uM, replicate 2
[7] = 24 h, 10 µM, compound concentration 10 uM, replicate 1
[8] = 24 h, 10 µM, compound concentration 10 uM, replicate 2
[9] = 48 h, 1 µM, compound concentration 1 uM, replicate 1
[10] = 48 h, 1 µM, compound concentration 1 uM, replicate 2
[11] = 48 h, 10 µM, compound concentration 10 uM, replicate 1
[12] = 48 h, 10 µM, compound concentration 10 uM, replicate 2

O=C(NCCNCC(O)COc1ccc(O)cc1)N1CCOCC1.O=C(NCCNCC(O)COc1ccc(O)cc1)N1CCOCC1.O=C(O)/C=C/C(=O)O (stereo unspecified) [XAMOTEROL FUMARATE]
Population Apoptotic (%) [1]: 39%
Population Fragmented Nuclei (%) [1]: 5%
Population Healthy Nuclei (%) [1]: 79%
Population Hoechst High Intensity Objects (%) [1]: 4%
Population Membrane Permeable-Phenotype (%) [1]: 0%
Population Mitochondria Different-Phenotype (%) [1]: 39%
Population Mitotic Cells (%) [1]: 60%
Population Normal (%) [1]: 95%
Population Pyknosed Nuclei (%) [1]: 14%
Population Tubulin-Different-Phenotype (%) [1]: 26%
Total Cell Count [1]: 339
Population Apoptotic (%) [2]: 60%
Population Healthy Nuclei (%) [2]: 76%
Population Hoechst High Intensity Objects (%) [2]: 14%
Population Mitochondria Different-Phenotype (%) [2]: 57%
Population Mitotic Cells (%) [2]: 39%
Population Normal (%) [2]: 85%
Population Pyknosed Nuclei (%) [2]: 17%
Population Tubulin-Different-Phenotype (%) [2]: 21%
Total Cell Count [2]: 271
Population Apoptotic (%) [3]: 35%
Population Fragmented Nuclei (%) [3]: 7%
Population Healthy Nuclei (%) [3]: 83%
Population Hoechst High Intensity Objects (%) [3]: 6%
Population Membrane Permeable-Phenotype (%) [3]: 0%
Population Mitochondria Different-Phenotype (%) [3]: 39%
Population Mitotic Cells (%) [3]: 65%
Population Normal (%) [3]: 93%
Population Pyknosed Nuclei (%) [3]: 8%
Population Tubulin-Different-Phenotype (%) [3]: 19%
Total Cell Count [3]: 499
Population Apoptotic (%) [4]: 29%
Population Fragmented Nuclei (%) [4]: 4%
Population Healthy Nuclei (%) [4]: 86%
Population Hoechst High Intensity Objects (%) [4]: 5%
Population Mitochondria Different-Phenotype (%) [4]: 62%
Population Mitotic Cells (%) [4]: 70%
Population Normal (%) [4]: 94%
Population Pyknosed Nuclei (%) [4]: 9%
Population Tubulin-Different-Phenotype (%) [4]: 23%
Total Cell Count [4]: 406
Population Apoptotic (%) [5]: 26%
Population Fragmented Nuclei (%) [5]: 8%
Population Healthy Nuclei (%) [5]: 78%
Population Hoechst High Intensity Objects (%) [5]: 6%
Population Membrane Permeable-Phenotype (%) [5]: 0%
Population Mitochondria Different-Phenotype (%) [5]: 18%
Population Mitotic Cells (%) [5]: 73%
Population Normal (%) [5]: 93%
Population Pyknosed Nuclei (%) [5]: 12%
Population Tubulin-Different-Phenotype (%) [5]: 17%
Total Cell Count [5]: 475
Population Apoptotic (%) [6]: 45%
Population Fragmented Nuclei (%) [6]: 9%
Population Healthy Nuclei (%) [6]: 80%
Population Hoechst High Intensity Objects (%) [6]: 13%
Population Mitochondria Different-Phenotype (%) [6]: 38%
Population Mitotic Cells (%) [6]: 54%
Population Normal (%) [6]: 86%
Population Pyknosed Nuclei (%) [6]: 10%
Population Tubulin-Different-Phenotype (%) [6]: 15%
Total Cell Count [6]: 366
Population Apoptotic (%) [7]: 21%
Population Fragmented Nuclei (%) [7]: 9%
Population Healthy Nuclei (%) [7]: 79%
Population Hoechst High Intensity Objects (%) [7]: 5%
Population Membrane Permeable-Phenotype (%) [7]: 0%
Population Mitochondria Different-Phenotype (%) [7]: 25%
Population Mitotic Cells (%) [7]: 78%
Population Normal (%) [7]: 94%
Population Pyknosed Nuclei (%) [7]: 11%
Population Tubulin-Different-Phenotype (%) [7]: 12%
Total Cell Count [7]: 632
Population Apoptotic (%) [8]: 33%
Population Fragmented Nuclei (%) [8]: 7%
Population Healthy Nuclei (%) [8]: 85%
Population Hoechst High Intensity Objects (%) [8]: 4%
Population Mitochondria Different-Phenotype (%) [8]: 42%
Population Mitotic Cells (%) [8]: 66%
Population Normal (%) [8]: 95%
Population Pyknosed Nuclei (%) [8]: 7%
Population Tubulin-Different-Phenotype (%) [8]: 17%
Total Cell Count [8]: 542
Population Apoptotic (%) [9]: 21%
Population Fragmented Nuclei (%) [9]: 14%
Population Healthy Nuclei (%) [9]: 77%
Population Hoechst High Intensity Objects (%) [9]: 2%
Population Membrane Permeable-Phenotype (%) [9]: 2%
Population Mitochondria Different-Phenotype (%) [9]: 11%
Population Mitotic Cells (%) [9]: 78%
Population Normal (%) [9]: 97%
Population Pyknosed Nuclei (%) [9]: 7%
Population Tubulin-Different-Phenotype (%) [9]: 9%
Total Cell Count [9]: 918
Population Apoptotic (%) [10]: 41%
Population Fragmented Nuclei (%) [10]: 11%
Population Healthy Nuclei (%) [10]: 81%
Population Hoechst High Intensity Objects (%) [10]: 4%
Population Membrane Permeable-Phenotype (%) [10]: 0%
Population Mitochondria Different-Phenotype (%) [10]: 18%
Population Mitotic Cells (%) [10]: 58%
Population Normal (%) [10]: 95%
Population Pyknosed Nuclei (%) [10]: 6%
Population Tubulin-Different-Phenotype (%) [10]: 10%
Total Cell Count [10]: 526
Population Apoptotic (%) [11]: 17%
Population Fragmented Nuclei (%) [11]: 15%
Population Healthy Nuclei (%) [11]: 79%
Population Hoechst High Intensity Objects (%) [11]: 0%
Population Membrane Permeable-Phenotype (%) [11]: 1%
Population Mitochondria Different-Phenotype (%) [11]: 13%
Population Mitotic Cells (%) [11]: 82%
Population Normal (%) [11]: 99%
Population Pyknosed Nuclei (%) [11]: 5%
Population Tubulin-Different-Phenotype (%) [11]: 6%
Total Cell Count [11]: 1116
Population Apoptotic (%) [12]: 25%
Population Fragmented Nuclei (%) [12]: 16%
Population Healthy Nuclei (%) [12]: 77%
Population Hoechst High Intensity Objects (%) [12]: 2%
Population Membrane Permeable-Phenotype (%) [12]: 0%
Population Mitochondria Different-Phenotype (%) [12]: 16%
Population Mitotic Cells (%) [12]: 74%
Population Normal (%) [12]: 97%
Population Tubulin-Different-Phenotype (%) [12]: 10%
Total Cell Count [12]: 827
